Source: PubChem
In the library only some 1.8% were active in any assay of this set; here they are far more common.
Ecoli rRNA inh: inhibitors of bacterial rRNA selective over humanized ribosomes | E. coli WT GFP vs humanized-ribosome RFP mutants, fluorescence, 24 h; stronger effect = lower value; DMSO median 0, no signal -100 | GFP signal change (wild-type ribosome), % (test concentration not listed) | 1.6% of 350,000 active | AID 720706;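 active = significant combined selectivity score with lowered wild-type GFP, culture density cut under 30%, mutant RFP and density less affected; inactive = any of these conditions unmet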
SKN-1 block: inhibitors of C. elegans SKN-1 | C. elegans VP596 Pgst-4::GFP/RFP ratio, acrylamide-induced, 24 h | inhibition, % at 21.8 µM | 0.49% of 360,000 active;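 active = interference check ratio from 0.5 to 1.5 plus GFP to RFP signal ratio inhibition reaching or exceeding a fixed threshold, cut at about 30% in these data, passing the limit was not always enough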
DAGLB inh: blocks human DAGLB lipase activity; Q8NCG7; HEK293T DAGLB membrane lysate, EnzChek fluorogenic substrate; inhibition, % at 5.17 µM; 0.059% of 340,000 active; in the data active = inhibition above about 34%;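 note: 0% = enzyme with vehicle and 100% = wells lacking enzyme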
Target sequence (Q8NCG7 whole entry, looked up): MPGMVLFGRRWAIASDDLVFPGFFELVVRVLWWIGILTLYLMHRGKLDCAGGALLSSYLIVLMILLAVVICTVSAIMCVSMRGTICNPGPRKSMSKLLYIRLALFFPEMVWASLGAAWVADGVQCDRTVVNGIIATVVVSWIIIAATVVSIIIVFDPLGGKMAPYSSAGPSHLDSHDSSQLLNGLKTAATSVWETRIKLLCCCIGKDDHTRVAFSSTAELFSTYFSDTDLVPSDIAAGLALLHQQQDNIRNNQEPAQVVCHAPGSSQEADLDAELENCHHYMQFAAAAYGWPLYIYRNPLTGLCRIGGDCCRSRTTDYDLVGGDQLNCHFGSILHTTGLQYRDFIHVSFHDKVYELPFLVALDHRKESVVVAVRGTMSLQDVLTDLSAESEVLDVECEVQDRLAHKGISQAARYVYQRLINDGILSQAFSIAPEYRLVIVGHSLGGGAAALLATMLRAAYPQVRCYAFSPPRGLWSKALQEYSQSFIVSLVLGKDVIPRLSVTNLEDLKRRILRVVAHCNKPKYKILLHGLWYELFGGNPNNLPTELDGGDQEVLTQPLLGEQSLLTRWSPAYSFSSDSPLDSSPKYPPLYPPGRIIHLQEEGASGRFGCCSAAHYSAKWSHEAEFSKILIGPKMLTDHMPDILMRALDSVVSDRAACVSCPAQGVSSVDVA
MT1-MMP act inh: inhibitors of human MT1-MMP activation; P50281; HT1080 RFP-PRO-GFP cells, GFP/RFP ratio fluorescence, overnight; percent of plate control window, DMSO zero; GFP/RFP ratio change, % at 20 µM; 0.061% of 360,000 active; AID 651647;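 active = GFP/RFP ratio change of at least 30% with cell ATP level not reduced by more than half and red fluorescence within 50% of control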
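system = RFP-PRO-GFP reporter HT1080 cells | dosing = 20 µM single dose, 1% DMSO | timing = overnight cell settling, then overnight compound exposure, 37 °C, 5% CO2 | read-out basis = GFP/RFP fluorescence ratio | controls = DMSO and RFP-L50D-GFP cell wells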
Cneo AK release: causes C. neoformans cell lysis; adenylate kinase release luminescence, 4 h; normalised: neutral wells 0, clomiphene wells 100; lysis activity, % at 15 µM; 0.2% of 360,000 active;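 active = mean lysis activity across replicates of at least 80%, whatever share of replicates individually reach that level; inactive = mean lysis activity below 80%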
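Material – log-phase Cryptococcus neoformans yeast cells · Input – 5 × 10^6 yeast cells/mL · Medium – fresh YPD growth medium · Doses – single compound concentration per well · Timing – static 4 h at 37 °C with compound, 1 h detection · Detection – adenylate kinase release luminescence · Read-out – signal increase indicating cell lysis · Control set – Clomiphene as positive lysis control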
hiPSC survival: enhancers of human iPSC single-cell survival; survival enhancement, % at 20 µM; hiPSC single-cell survival, ATPlite luminescence; 100% = ROCK inhibitor wells, 0% = DMSO; 0.044% of 360,000 active; in the data active = survival enhancement above about 18%;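 note: cells exposed to compounds for 16 hours before the ATP read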
DAGLB inh conf: DAGLB (human) inhibition, confirmation screen. shares compounds with DAGLB inh. HEK293T DAGLB membrane lysate, EnzChek fluorogenic substrate. inhibition, % at 5.17 µM. 73% of 190 active. AID 504445;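 active = mean inhibition over triplicate wells above a set limit taken from the primary lipase screen, cut at about 34% in these data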;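 note: 0% = DAGLB with DMSO and 100% = wells lacking DAGLB enzyme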
* = called active by the depositor; / = no result shown; ! = not active in a repeat.

SMILES	Ecoli rRNA inh	SKN-1 block	DAGLB inh	MT1-MMP act inh	Cneo AK release	hiPSC survival	DAGLB inh conf
CC1=C(O)C(=O)C(c2c(C)cc(C)c(Br)c2C)=C(O)C1=O	-54	-4	43*	9	-3	-2	33
COC(=O)c1ccccc1NC1=C/C(=N\S(=O)(=O)c2cccs2)c2ccccc2C1=O	-3	20	42*!	2	0	-4	55*
O=[N+]([O-])c1ccc(Nc2ccc3ccccc3c2)nc1	20	19	7	6	-8	2	/
CC(=O)NC1=NC(=O)/C(=C/c2cc(C)n(-c3cccc(C(=O)O)c3)c2C)S1	-1	10	/	-56	/	0	/
CO[C@H]1CN(C)C(=O)c2ccc(NC(=O)c3ccccc3F)cc2OC[C@H](C)N(CC2CC2)C[C@@H]1C	-2	/	/	/	/	/	/
C/C(C/C(C)=C1/SC(=S)NC1=O)=C1\SC(=S)NC1=O	10	-7	47*	-20	/	1	35*
COc1cccc(-c2cc(C(=O)N3CCc4ccccc4C3)no2)c1	/	4	-5	3	1	5	/
COc1ccccc1C(=O)Nc1ccc2c(c1)C(=O)N(C)C[C@@H](OC)[C@@H](C)CN(CC1CC1)[C@H](C)CO2	1	/	/	/	-11	/	/
C[C@@H]1CN([C@H](C)CO)C(=O)Cc2cc(NS(=O)(=O)c3ccc(Cl)cc3)ccc2O[C@@H]1CN(C)C(=O)NC1CCCCC1	-3	/	/	/	-7	/	/
N#C/C(=N\Nc1ccc([N+](=O)[O-])cc1)C(N)=S	-41	39*	38*	49	/	0	26
N#C/C(=C\c1ccc(O)c(O)c1)C(=O)NCCCc1ccccc1	/	-26	40*	-15	-2	-1	17
Cc1ccccc1CN(C)C[C@H]1OCc2cnnn2CCCC(=O)N([C@@H](C)CO)C[C@H]1C	-2	/	/	/	58	/	/
NS(=O)(=O)c1ccc(N=Nc2c(O)ccc3ccccc23)cc1	2	4	37*	1	/	-1	47*
Cc1cc(/C=C\c2ccc3cc(N(C)C)ccc3[n+]2C)c(C)n1-c1ccccc1	/	76	39*	15	-6	-5	35*
Cc1noc(C)c1S(=O)(=O)Nc1ccc2c(c1)C(=O)N([C@@H](C)CO)C[C@@H](C)[C@H](CN(C)C(=O)Nc1ccccc1)OCCCC[C@@H](C)O2	-3	/	/	/	-9	/	/
O=C1C(=C(c2ccccc2)c2ccccc2)Nc2ccccc21	/	61	40*	11	-1	-2	38*
CC1=NN(c2ccc(Cl)cc2)C(=O)/C1=C\c1cccn1-c1ccc(S(N)(=O)=O)cc1	/	-11	36*	7	/	-2	28
Cc1ccc2cc(C3C(C#N)=C(N)Oc4c3ccc3cccnc43)c(=O)[nH]c2c1 (stereo not drawn)	-4	-1	36*	-19	-1	12	4
CC(=O)c1ccc(NC(=O)COC(=O)c2ccccc2N=Nc2ccc(N(C)C)cc2)cc1	4	19	36*	17	-11	0	28
CCCNC(=O)[C@H]1[C@H](CO)[C@H]2Cn3c(ccc(C4=CCCC4)c3=O)[C@@H]1N2C(=O)CC	3	/	/	/	1	/	/
CCOC(=O)C1=C(C)N(C[C@@H]2CC[C@@H](Cc3ccc4cc(OC)ccc4c3)O2)C(=O)NC1c1ccc(OC)cc1 (stereo partly drawn)	3	-20	-4	0	-1	3	/
COc1cc2oc3ccccc3c(=O)c2cc1OC	/	2	-1	4	-5	0	/
O=C(NC1CCCCC1)N[C@H]1CC[C@H](CC(=O)N2CCOCC2)O[C@H]1CO	2	/	/	/	-1	/	/
CCc1nnc(NS(=O)(=O)c2ccc(Nc3ccc([N+](=O)[O-])c4nonc34)cc2)s1	33	51*	36*	2	/	2	32
O=C(O)COc1ccccc1/C=N/Nc1ccc(S(=O)(=O)Nc2ccc(Cl)cc2)cc1[N+](=O)[O-]	-1	-7	40*	10	/	-1	40*
SMILES	Ecoli rRNA inh	SKN-1 block	DAGLB inh	MT1-MMP act inh	Cneo AK release	hiPSC survival	DAGLB inh conf
O=[N+]([O-])c1ccc(N2CCN(c3ccccc3)CC2)cc1	18	13	34*	3	-5	0	82*
CC(=O)c1ccc(N2CCN(c3ccc(C(F)(F)F)cn3)CC2)cc1	/	8	50*	1	-2	2	70*
C[C@@H]1CCCCO[C@H](CN(C)S(C)(=O)=O)[C@@H](C)CN([C@@H](C)CO)C(=O)c2cc(NC(=O)C3CCCCC3)ccc2O1	-1	/	/	/	-1	/	/
Cc1cc(N=Nc2ccccc2C(=O)O)c(C)c(C)c1O	5	22	35*	14	/	-1	48*
CCNC(=O)Nc1ccc2c(c1)C(=O)N(C)[C@H]1CC[C@@H](CC(=O)N[C@H](C)c3ccccc3)O[C@H]1CO2	3	/	/	/	-11	/	/
CCCN1[C@@H]2c3ccc(/C=C/c4ccccc4)c(=O)n3C[C@H]1[C@H](CO)[C@H]2C(=O)NCC1CC1	0	/	/	/	2	/	/
O=C(NNc1c2ccccc2nc2ccccc12)c1ccc(O)cc1O	/	20	39*	27	-1	2	53*
COCC(=O)Nc1ccc2c(c1)C(=O)N(C)C[C@@H](OC)[C@H](C)CN(Cc1cccc(F)c1)[C@@H](C)CO2	-7	/	/	/	0	/	/
Cc1ccc(S(=O)(=O)/N=C2\C=C(Nc3cccc(C(=O)O)c3)C(=O)c3ccccc32)cc1	3	10	37*	30	4	0	40*
O=C(Nc1ccccc1N1CCCCC1)C1=COCCO1	-55	15	-8	-7	-2	0	/
CC1(C)CC(=O)C2=C(C1)NC(SCC(=O)Nc1ccccc1)=C(C#N)C2c1ccco1 (stereo not drawn)	/	0	-14	-10	1	-1	/
CN(C)C(=O)c1ccc(-c2ccc([C@H]3[C@@H](CO)N4CCCCN(CCC(F)(F)F)C[C@@H]34)cc2)cc1	1	/	/	/	2	/	/
COc1cc2nc(Nc3ccc(C)c(Cl)c3)nc(N)c2cc1OC	-70	26	2	-1	-1	0	/
N=C1C(c2nc3ccccc3s2)=C(O)CN1NC(=O)c1ccccc1[N+](=O)[O-]	5	-4	37*	-1	/	-3	53*
O=C(O)c1ccccc1NS(=O)(=O)c1ccc(N/N=C/c2ccc(O)c(O)c2)c([N+](=O)[O-])c1	-25*	26	52*	25	4	-1	59*
